The list is not random: actives were taken first. Their share in the collection is about 4.7%.
RGS4 pot: RGS4 potentiation or activation | HEK293 M3R/inducible RGS4, carbachol calcium flux Fluo4; hits give low values | B-score at 10 µM | 0.92% of 310,000 active;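 active = B-score of the integrated calcium signal more than 4 SD below the library mean, with starting fluorescence not abnormally high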;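 also: negative B-score means reduced calcium response which marks RGS4 activation or potentiation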
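Test system: HEK293 cells with stable M3R and inducible RGS4; also added: carbachol at ECmax as muscarinic agonist stimulus; schedule: dye loading 30 min 37 °C, buffer rest 30 min RT; technique: kinetic calcium fluorescence imaging with Fluo4-AM dye, 2 µM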
RGS4 inh: inhibitors of human RGS4. 0.45% of 310,000 active. B-score at 10 µM. P49798. HEK293 M3R/RGS4 inducible, Fluo-4 calcium flux; hits give high values; triggered by carbachol at its EC20. AID 463165;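 active = B-score, a plate-corrected calcium signal, over three deviations above library mean, with baseline fluorescence within five deviations of library mean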;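 also: RGS4 expression induced by doxycycline in cells with stable M3 receptor; B-score is computed from the integrated fluorescence ratio over baseline after carbachol; higher B-score means a larger calcium signal and so more RGS4 inhibition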
MrgX1 allo act: human MrgX1 positive allosteric modulation, primary screen. AID 588675. MrgX1-HEK293, Fluo-4 calcium flux, FDSS; hits give high values. B-score at 10 µM. 0.63% of 310,000 active;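 active = plate-corrected calcium response at least 3 library SD above typical, normal starting fluorescence, not activating the receptor alone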;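 also: compound read alongside a low EC10 to EC30 dose of BAM8-22 agonist; peak minus trough fluorescence over baseline measured at the second addition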
MrgX1 ag: agonists of human MrgX1 receptor; AID 588627; Q96LB2; 0.44% of 310,000 active; MrgX1-HEK293 cells, Fluo-4 calcium fluorescence, agonist mode; hits give high values; B-score at 10 µM;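 active = calcium response B-score plate-corrected fluorescence ratio at least 3 library SD, with starting fluorescence B-score inside 5 SD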
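Test system: HEK293 cells stably expressing human MrgX1 receptor; amount: 15,000 cells per well; doses: compound delivered in addition one of three; times: overnight plating before 1 h dye loading; detection: Fluo-4 NW calcium-flux fluorescence, kinetic read; read-out basis: B-scored fluorescence response ratio; controls: positive and negative controls per plate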
Cl transport mod: KCC2 (human) Cl- transport modulation; Q9H2X9; KCC2 cells, thallium flux FluoZin-2 fluorescence; B-score of Tl+ flux slope (higher = more flux/activation; lower = inhibition) at 10 µM; 2.2% of 190,000 active;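 active = thallium flux slope and its plate-corrected score both differing from the plate sample mean at a set confidence after two filtering rounds, in either direction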;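 also: slope of fluorescence scaled to starting intensity during 10 to 20 s after thallium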
MrgX1 antagonist: blocks BAM8-22 activation of human MrgX1 receptor | B-score at 10 µM | 1.3% of 310,000 active | Q96LB2 | MRGX1-HEK293 calcium flux, Fluo-4, BAM8-22 antagonism; hits give low values;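 active = calcium-response B-score plate-corrected more than 3 library SD below zero, starting fluorescence within 5 deviations, no agonist response on first addition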;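 also: peak minus trough fluorescence over baseline after final BAM8-22 challenge near maximal dose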
RGS4 block valid: RGS4 inhibitor validation. 65% of 1,700 active. shares compounds with RGS4 inh. HEK293 M3R/RGS4, carbachol calcium Fluo-4 fluorescence; carbachol added at its EC20; 0 = buffer wells, 100 = carbachol control. calcium response, % at 10 µM;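 active = duplicate-averaged calcium response above the buffer-only control mean plus 5 SD of those controls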;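 also: integrated fluorescence ratio F max minus min over baseline F0; higher response in RGS4-induced cells means RGS4 inhibition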
RGS4 uninduced: non-induced cell nonspecific activity of RGS4 inhibitors; shares compounds with RGS4 inh; HEK293 M3R non-induced, carbachol calcium Fluo-4; submaximal (EC20) carbachol stimulus; buffer wells 0%, carbachol control wells 100%; activity (percent), % at 10 µM; 20% of 1,900 active; AID 493000; call rule not given here;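 also: RGS4 induction absent so cells express M3R without RGS4; higher means more calcium signal and flags a non-specific hit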
RGS4 inh ctr2: second RGS4 inhibitor counter-screen in uninduced cells lacking carbachol. shares compounds with RGS4 inh. HEK293 M3R/RGS4 non-induced, Fluo-4 calcium, no carbachol; normalised: buffer wells 0%, carbachol wells 100%. calcium response (agonist-mode artifact), % at 10 µM. 22% of 1,900 active;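 active = duplicate-averaged calcium rise in uninduced cells above buffer wells' mean plus 5 SD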
Starred values were filed as active, the others as inactive; i = inactive; · = not tested or not shown.

SMILES	RGS4 pot	RGS4 inh	MrgX1 allo act	MrgX1 ag	Cl transport mod	MrgX1 antagonist	RGS4 block valid	RGS4 uninduced	RGS4 inh ctr2
Cn1c2ccccc2c2c(C(=O)NCc3ccco3)cn(C3CCCCC3)c(=O)c21	i	i	i	i	·	i	i	i	i
O=c1[nH]c(/C=C/c2ccc([N+](=O)[O-])cc2)c([N+](=O)[O-])c(=O)[nH]1	i	i	i	i	·	i	i	i	i
COC(=O)Cc1[nH]nc2c1C1(C(=O)N(Cc3ccc(Cl)cc3)c3ccccc31)C(C#N)=C(N)O2 (centres undefined)	i	5.1*	i	i	-0.44	i	6.5%*	i	i
Cc1c(C(=O)N2CCC(Cc3ccccc3)CC2)cccc1[N+](=O)[O-]	i	i	i	i	-2.3	i	·	·	·
O=C(O)CCSc1nc2ccccc2s1	i	i	i	i	·	i	·	·	·
Cc1ccc(S(=O)(=O)N2CCCOC2CNC(=O)C(=O)NC2CCCC2)cc1 (centres undefined)	i	i	i	i	·	i	i	i	i
CCOc1ccc(-n2c(=O)c3sccc3n(CC(=O)NC3CCCCC3)c2=O)cc1	i	i	i	i	·	i	·	·	·
CCN(CC1CCCO1)C(=O)c1cc(COc2cc(C)c(Cl)c(C)c2)on1 (centres undefined)	i	i	·	·	·	·	·	·	·
O=C(N/C(=C/c1ccccc1F)C(=O)N1CCCCC1)c1ccccc1	i	i	i	i	·	i	·	·	·
Cc1nc2c(C(=O)NCCC3=CCCCC3)c[nH]n2c(=O)c1Cl	i	17*	i	i	-0.33	i	52%*	52%*	i
COn1c(=S)[nH]c2ccccc2c1=O	·	·	i	i	·	i	·	·	·
CN(c1ccc(C(=O)N2CCN(Cc3ccc4c(c3)OCO4)CC2)cc1)S(=O)(=O)c1ccccc1	i	i	i	i	·	i	·	·	·
COc1ccc(/C=N/NC(=O)c2cccc(NC(=O)c3ccccc3Cl)c2)c(OC)c1	i	i	i	i	-1.9	i	·	·	·
COc1ccc(C2(c3ccc(O)cc3O)CC(c3ccccc3Cl)NC(=S)N2)cc1 (centres undefined)	i	10*	i	i	-1.3	i	36%*	i	i
CCOC(=O)CSC1=NC(=O)/C(=C\c2ccc(Cl)cc2)S1	i	i	i	i	1	i	i	i	18%*
O=C(Nc1nc(-c2ccc(Oc3ccccc3)cc2)cs1)C1=COCCO1	i	21*	i	i	0.61	i	32%*	42%*	i
Cn1cc(Cl)c(C(=O)NNC(=S)NC2CCCCC2)n1	i	15*	i	i	-1.9	i	39%*	50%*	i
Cn1ncc(S(=O)(=O)Cc2ccccc2)c(Cl)c1=O	i	26*	i	i	-3.5	i	42%*	i	i
CSc1nc(C=Nc2ccccc2Cl)c(O)n1Cc1cccc(Cl)c1	i	i	i	i	-0.027	i	·	·	·
COc1ccc(-c2cc(C(=O)N3CCCCCC3)c3ccccc3n2)c(OC)c1	i	i	i	i	·	i	·	·	·
COc1ccccc1-c1nc(C#N)c(N2CCN(Cc3ccccc3)CC2)o1	i	i	i	i	·	i	·	·	·
c1ccc(Sc2ccccn2)cc1	i	i	i	i	·	i	·	·	·
CC(C)(CO)NS(=O)(=O)c1ccc2c(c1)C(=NO)c1cc(S(=O)(=O)NC(C)(C)CO)ccc1-2	i	11*	i	i	1	i	16%*	i	i
Cn1ccnc1Sc1cc(NCCCO)c([N+](=O)[O-])c2nonc12	i	17*	i	i	-0.41	i	50%*	i	i
CCc1ccc(Nc2nc(N)nc(CSc3nc4ccccc4s3)n2)cc1	i	i	i	i	-0.68	i	i	i	i
SMILES	RGS4 pot	RGS4 inh	MrgX1 allo act	MrgX1 ag	Cl transport mod	MrgX1 antagonist	RGS4 block valid	RGS4 uninduced	RGS4 inh ctr2
O=C(NCc1ccccc1)N1CCNCC1	i	i	i	i	·	i	·	·	·
CC(C)CCN(CCC(C)C)C(CO)(CO)CO	i	i	i	i	0.77	i	·	·	·
COc1cccc(OC)c1NC(=O)c1nc2c(nnn2Cc2ccccc2Cl)c(=O)[nH]1	i	5.5*	i	i	-2.6	i	14%*	i	i
O=C(CCN1CCOCC1)c1ccc2c(c1)OCCO2	i	21*	i	i	0.22	i	20%*	i	18%*
CCOc1cc(/C=C2\C(=O)ON=C2c2ccccc2)ccc1OC	i	25*	i	i	·	i	32%*	i	50%*
CC(=O)C1=C(C)OC(N)=C(C#N)C1c1cccc([N+](=O)[O-])c1 (centres undefined)	i	7.2*	i	i	-1.7	i	i	i	i
O=C(CCCN1C(=O)/C(=C/c2ccc(F)cc2)SC1=S)NC1CCS(=O)(=O)C1 (centres undefined)	i	i	i	i	·	i	·	·	·
CC1(C)COC(/C=C/c2ccc([N+](=O)[O-])cc2)=N1	i	5.7*	i	i	-0.23	i	8.0%*	29%*	i
CCC(=O)NC(=S)NNC(=O)c1ccc(OC)cc1	i	i	i	i	1	i	·	·	·
Cc1ccccc1N(CC(=O)NCc1ccco1)C(=O)CNS(=O)(=O)c1ccc(F)cc1	i	i	i	i	·	i	i	i	i
Nc1nc(NCC2CCCO2)nc(Nc2cccc(F)c2)c1[N+](=O)[O-] (centres undefined)	i	i	i	i	1.2	i	·	·	·
COc1ccc(C(=O)Nc2c(O)ccc3ccccc23)cc1OC	i	i	i	i	·	i	·	·	·

Assay outcomes (PubChem)
